Assay outcomes deposited in PubChem by The Scripps Research Institute Molecular Screening Center.
OXTR ag = activates the human oxytocin receptor | hit rate 0.32% among 320,000 | CHO-OTR cells, Fluo-8 calcium fluorescence; normalized: DMSO 0%, oxytocin 100% | activation, % at 3 µM | P30559;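 active = activation above the mean of all tested compounds plus 3 SD, cutoff set per screening run, cut at about 20% in these data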;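 note: peak over basal fluorescence ratio from a 100 s FLIPR kinetic read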
CHO parental Ca = counter-screen for OX1R antagonists: effect in parental CHO cells. parental CHO-K1, ATP-induced calcium, Fluo-8 fluorescence. inhibition, % at 5.6 µM. hit rate 0.63% among 330,000. AID 463079;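 active = inhibition above that plate's mean sample inhibition plus 3 SD, cut at about 26% in these data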;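 note: 0% = ATP-challenged DMSO wells and 100% = DMSO wells without ATP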
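Measured by: calcium-sensitive Fluo-8 fluorescence / Test system: CHO parental line / Controls: ATP-challenged DMSO wells low, unchallenged DMSO wells high / Measure: % inhibition / Compound: single nominal dose of 5.6 µM per compound / Replicates: single well per compound, no replicates / Reagent: ATP as calcium-mobilizing challenge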
OX1R antag-1 = OX1R (human) antagonism; O43613; OX1R-expressing cells, FRET antagonist read-out; inhibition, % at 6.6 µM; hit rate 1.8% among 330,000; AID 485270; in the data active = inhibition mostly above about 38%, no sharp cut-off; inactive = mostly below about 40%;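 note: 0% = agonist challenge alone and 100% = reference antagonist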
Target sequence (O43613 whole entry, looked up): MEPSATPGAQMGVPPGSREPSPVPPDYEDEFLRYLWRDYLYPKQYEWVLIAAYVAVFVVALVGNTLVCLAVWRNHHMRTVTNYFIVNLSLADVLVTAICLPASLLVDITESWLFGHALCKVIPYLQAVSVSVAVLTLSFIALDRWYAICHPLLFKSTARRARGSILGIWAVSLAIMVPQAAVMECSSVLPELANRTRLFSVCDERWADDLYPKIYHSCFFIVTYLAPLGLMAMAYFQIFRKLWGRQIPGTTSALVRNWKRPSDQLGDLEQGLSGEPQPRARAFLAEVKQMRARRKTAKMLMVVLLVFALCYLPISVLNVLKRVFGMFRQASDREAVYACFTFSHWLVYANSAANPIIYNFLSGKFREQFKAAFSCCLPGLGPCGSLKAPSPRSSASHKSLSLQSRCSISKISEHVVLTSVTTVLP
OX1R antag-2 = human HCRTR1 antagonism | O43613 | CHO/OX1R cells, Fluo-8 calcium fluorescence, orexin A | inhibition, % at 5 µM | hit rate 0.43% among 330,000 | AID 434989;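 active = inhibition above its plate's threshold, mean inhibition of all tested compounds on the plate plus 3 SD, cut at about 37% in these data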;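 note: 0% = orexin A challenge wells and 100% = SB-334867-A antagonist wells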
OXTR potentiator = potentiators of human oxytocin receptor | P30559 | CHO-OTR cells, Fluo-8 calcium fluorescence, potentiator mode; 0% = oxytocin EC15, 100% = EC100 | activation, % at 3 µM | hit rate 0.061% among 320,000;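 active = activation above that plate's cutoff, the mean activation of tested compounds plus 3 SD, cut at about 6.6% in these data, passing the limit was not always enough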;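 note: 100% uses oxytocin at 75 nM as the full agonist control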
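test system = CHO-OTR cells, human receptor | compound = single-point 3.0 µM | schedule = 6 min compound pre-incubation at room temperature, 100 s kinetic read | signal = Fluo-8 no-wash calcium dye fluorescence, excitation 470-495 nm, emission 515-575 nm | repeats = single well per compound, singlicate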
V1R ag counter = activates human V1a receptor in oxytocin agonist counter-screen | CHO-V1R cells, Fluo-8 calcium fluorescence, agonist mode; 0% DMSO, 100% 3 nM vasopressin | activation, % at 3 µM | hit rate 0.25% among 320,000 | AID 2797;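 active = activation above the mean activation of all tested compounds plus 3 SD, per screening run, cut at about 20% in these data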;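 note: signal is peak over basal fluorescence ratio across a 100 second FLIPR read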
The depositor's hits bear a star; . = not tested or not shown; ! = a repeat was not active. This is a sample that favours compounds with a hit; in the whole collection about 2.7% have one here.

SMILES | OXTR ag | CHO parental Ca | OX1R antag-1 | OX1R antag-2 | OXTR potentiator | V1R ag counter
O=C(Nc1ccc2c(c1)OCO2)c1cc(-c2cccc(O)c2)on1 | 1 | 6 | 53 | 3 | 0 | 2
Cc1c(C(=O)NN)nn(-c2ccc(F)cc2)c(=O)c1C#N | 2 | 0 | 48* | -10 | -17 | 0
Cc1cccc(/C=N/NC(=O)c2cc(C3CC3)nc3ccccc23)n1 | -1 | 0 | 74* | -10 | -1 | 1
O=C(Nc1cc([N+](=O)[O-])ccc1N1CCCC1)c1ccco1 | -2 | -7 | 65* | -13 | -6 | -1
CC(C)c1ccc(NC(=O)C2CCCN2S(=O)(=O)c2ccccc2F)cc1 (stereo unspecified) | 0 | -14 | 37* | 21 | -8 | 2
CN(C)S(=O)(=O)c1ccc2c(c1)/C(=C/c1cc3c([nH]1)CCCC3)C(=O)N2 | 35* | 36* | -3 | 29 | -12 | 25*
C=CC[n+]1c(/C=C2\C=Cc3cc(C)ccc3N2CC)ccc2ccccc21 | 13 | 56* | 114* | 69* | -32 | 11
Cc1ccc(C(=O)NNC(=S)NC(=O)c2ccc(Cl)cc2Cl)cc1 | 101* | 45* | 1 | 57* | -14 | 117*
CCOc1ccc(-c2c(C(=O)N/N=C/c3ccc(C)cc3)nnn2-c2nonc2N)cc1 | 16 | -22 | 15 | -46 | 9 | 15
Cc1ccnc(NC(=O)c2ccc([N+](=O)[O-])s2)c1 | -1 | 3 | 70* | -9 | -6 | -1
Cc1ccc2c(c1)nnn2C1CCN(S(=O)(=O)c2ccc(C(=O)O)cc2)CC1 | -1 | -4 | 5 | -4 | 1 | 1
CN1Cc2c(N3CCOCC3)nc3sc(C(=O)c4ccc(Br)cc4)c(N)c3c2CC1(C)C | 12 | 35* | 5 | 5 | -11 | 6
COc1cc(NC(=O)NCCN2CCN(c3ccc(Cl)cc3)CC2)ccc1C | 22* | 14 | 1 | 17 | -20 | 35*
CCOc1ccccc1CNS(=O)(=O)c1ccc(-c2cnc(C3CC3)o2)cc1 | 6 | 33* | 45 | 24 | -14 | 8
CNc1ccc(S(=O)(=O)NC)cc1[N+](=O)[O-] | 1 | 2 | 64 | -12 | -9 | 0
CCOc1ccc(N(CC(=O)NC2CCCCC2)C(=O)CCC(=O)Nc2nccs2)cc1 | 0 | -10 | 12 | -3 | -4 | 0
CC(CCC(C)C(C)(C)C)[C@@H]1CC[C@H]2C3C[C@H](OS(O)(=S)=S)[C@H]4C[C@H](OS(O)(=S)=S)[C@@H](OS(O)(=S)=S)C[C@]4(C)[C@H]3CC[C@]12C (stereo partly specified) (tested in a mixture with another compound) | 58* | 84* | 66* | 101* | -13 | 71*!
O=C(CNC(=O)c1ccccc1)N/N=C/c1cccs1 | 1 | -1 | 12 | -11 | -3 | 0
CCOC(=O)C1=C(CC)Nc2ccccc2N=C1NC(=O)c1cc(C)on1 | -2 | -19 | 4 | -12 | 0 | 1
N#CCN1C(=S)N=C(Nc2cccc(Cl)c2)C12CCCCC2 | -2 | 47* | 43 | -11 | -15 | 0
COCCn1c(-c2ccccc2)csc1=Nc1cccnc1 | -1 | -19 | 29 | -31 | -11 | 2
O=C(COc1ccccc1)Nc1cccc(-c2ccc(N3CCOCC3)nn2)c1 | 0 | -4 | 7 | -35 | 1 | 0
COc1ccc(CCC(=O)Nc2ccc3c(c2)OCO3)cc1OC | 1 | -10 | 14 | -18 | -4 | 1
COc1cccc(CNC(=O)CN(c2cc(C)cc(C)c2)S(=O)(=O)c2c(C)noc2C)c1 | -2 | -25 | 46* | -18 | -8 | -2
O=[N+]([O-])c1c(NCCCO)cc(Sc2ccc(Cl)cc2)c2nonc12 | 3 | 20 | 31 | 11 | -4 | 2
SMILES | OXTR ag | CHO parental Ca | OX1R antag-1 | OX1R antag-2 | OXTR potentiator | V1R ag counter
O=C(Nc1cccc(C(F)(F)F)c1)c1cc(Br)cc2c1OCC2 | 0 | 8 | 7 | -9 | -5 | 0
Cc1c(C(=O)Nc2ccc3c(c2)OCO3)oc2ccccc12 | -2 | -22 | 73* | -1 | -4 | -1
O=C(Nc1nc(-c2cccc([N+](=O)[O-])c2)cs1)c1cccc([N+](=O)[O-])c1C(=O)O | 1 | -13 | 26 | -22 | -3 | 1
CCN(CCn1cccn1)C(=O)C1CCC(=O)N(CC2CCCCC2)C1 (stereo unspecified) | 0 | -4 | 4 | 7 | -3 | 1
CC(C)[C@H](NC(=O)c1ccc(C(C)(C)C)cc1)C(=O)N1CCN(Cc2ccc3c(c2)OCO3)CC1 | -2 | -24 | 25 | 26 | -9 | 4
Cc1ccccc1NS(=O)(=O)c1csc(C(N)=O)c1 | 2 | -13 | 4 | -11 | 1 | -1
CCOC(=O)c1c(C)[nH]c(C)c1C(=O)COC(=O)c1cc2ccccc2cc1O | 0 | -14 | 72* | 0 | -14 | 3
COc1ccc(/C=N/NC(=O)c2cc(-c3cccn3C)n[nH]2)cc1OC | 0 | -6 | 24 | -10 | 7 | 0
CC(C)(C)C(=O)NC(=S)NNC(=O)c1ccc(Cl)cc1Cl | 98* | 52* | 0 | 63* | -26 | 122*
Cc1ccc(-n2nc3c(=O)n(C(C)C(=O)NC4CC4)nc(C)c3c2C)cc1 (stereo unspecified) | -1 | -15 | 14 | -22 | -6 | 1
CCN(c1ccccc1)S(=O)(=O)c1ccc(NC(=O)c2nc(S(C)(=O)=O)ncc2Cl)cc1 | 2 | 46* | 20 | 62* | -10 | 8
COC(=O)c1c(NC(=O)C(=O)NCC2CCCO2)sc2c1CC(C)(C)OC2 (stereo unspecified) | 2 | -17 | 12 | -5 | -3 | 3
CCc1ccc(OCC(=O)Nc2ccc(-c3cc4ccccc4oc3=O)c(OC)c2)cc1 | 4 | 40* | 28 | 10 | -13 | 7
O=C(N/C(=C\c1ccc([N+](=O)[O-])cc1)C(=O)N1CCCCC1)c1ccc(Br)o1 | 0 | 9 | 24 | -26 | -11 | 1
CCCNC(=S)N1CCN(c2nc(-c3ccc(C)cc3)cs2)CC1 | 3 | 53* | 32 | 1 | -21 | 5
CSc1nc(N)n2nc(C(C)(C)C)cc2n1 | -2 | -3 | 5 | 2 | -6 | 0
COCCn1c(SCC#N)nnc1-c1ccc([N+](=O)[O-])cc1 | 0 | -6 | 72* | -15 | -2 | 14
COc1ccc(CN(C)C(=O)c2cc(-c3ccccc3)nc3ccc(C)cc23)c(OC)c1OC | -1 | -15 | 63* | 10 | -9 | -1
